Measured values from ChEMBL document CHEMBL3822431, “Hydroxychalcone inhibitors of Streptococcus mutans glucosyl transferases and biofilms as potential anticaries agents” (Bioorg Med Chem Lett, 2016).
Activity calls are given as the source filed them. The rule behind the calls is not given here.

Columns and labels:
[1] = target: T1, Glucosyltransferase-S (Streptococcus mutans serotype c (strain ATCC 700610 / UA159)) (UniProt P49331); test: Inhibition of Wild-type Streptococcus mutans UA159 glucosyltransferase D at 50 uM by zymography
T1 sequence (whole entry): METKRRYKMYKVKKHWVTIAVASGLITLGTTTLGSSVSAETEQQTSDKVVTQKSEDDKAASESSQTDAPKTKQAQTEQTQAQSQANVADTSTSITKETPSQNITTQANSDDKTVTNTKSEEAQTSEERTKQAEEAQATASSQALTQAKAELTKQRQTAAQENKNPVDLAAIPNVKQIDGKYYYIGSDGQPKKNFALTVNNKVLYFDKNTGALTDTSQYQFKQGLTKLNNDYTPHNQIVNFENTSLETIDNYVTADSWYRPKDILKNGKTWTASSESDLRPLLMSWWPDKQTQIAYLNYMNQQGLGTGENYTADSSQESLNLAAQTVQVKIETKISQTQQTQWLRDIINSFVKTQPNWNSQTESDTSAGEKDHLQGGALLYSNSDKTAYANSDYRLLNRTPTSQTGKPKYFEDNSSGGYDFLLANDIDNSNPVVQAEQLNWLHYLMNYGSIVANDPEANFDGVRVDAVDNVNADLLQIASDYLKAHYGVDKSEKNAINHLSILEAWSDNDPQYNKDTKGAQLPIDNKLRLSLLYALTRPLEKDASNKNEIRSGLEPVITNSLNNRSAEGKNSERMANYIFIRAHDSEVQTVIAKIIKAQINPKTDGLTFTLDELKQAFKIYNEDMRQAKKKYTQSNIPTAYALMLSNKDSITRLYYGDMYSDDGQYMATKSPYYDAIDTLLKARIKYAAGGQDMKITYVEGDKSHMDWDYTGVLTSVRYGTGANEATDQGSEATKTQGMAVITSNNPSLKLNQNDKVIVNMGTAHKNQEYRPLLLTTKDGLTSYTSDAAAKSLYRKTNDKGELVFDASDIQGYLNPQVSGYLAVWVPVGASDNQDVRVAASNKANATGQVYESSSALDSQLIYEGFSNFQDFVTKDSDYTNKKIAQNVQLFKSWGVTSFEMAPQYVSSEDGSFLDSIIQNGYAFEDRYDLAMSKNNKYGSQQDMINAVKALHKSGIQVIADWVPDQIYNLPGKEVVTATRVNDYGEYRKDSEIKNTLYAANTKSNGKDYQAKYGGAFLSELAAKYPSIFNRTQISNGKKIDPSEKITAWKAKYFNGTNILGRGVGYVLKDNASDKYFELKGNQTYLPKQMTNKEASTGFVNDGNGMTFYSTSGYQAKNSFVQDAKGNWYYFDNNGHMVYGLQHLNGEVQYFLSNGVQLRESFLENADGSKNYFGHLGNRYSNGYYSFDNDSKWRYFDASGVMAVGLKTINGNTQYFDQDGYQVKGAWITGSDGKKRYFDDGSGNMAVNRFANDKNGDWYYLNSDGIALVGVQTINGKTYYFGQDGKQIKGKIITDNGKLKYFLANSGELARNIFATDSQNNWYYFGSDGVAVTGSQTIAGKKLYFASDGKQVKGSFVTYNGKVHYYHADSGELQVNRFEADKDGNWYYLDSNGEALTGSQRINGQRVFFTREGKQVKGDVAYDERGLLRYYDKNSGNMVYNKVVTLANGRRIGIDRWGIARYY
Summary of the method: (§1)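 Compound (50 µM) added to overnight S. mutans UA159 wild-type cultures; Gtfs concentrated from supernatants, run on duplicate SDS-PAGE; second gel used for zymogram, glucan band intensity taken as Gtf activity.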

[2] = target: T2, Glucosyltransferase-SI (Streptococcus mutans serotype c (strain ATCC 700610 / UA159)) (UniProt P13470); test: Inhibition of Wild-type Streptococcus mutans UA159 glucosyltransferase C at 50 uM by zymography; summary of the method: as §1
T2 sequence (whole entry): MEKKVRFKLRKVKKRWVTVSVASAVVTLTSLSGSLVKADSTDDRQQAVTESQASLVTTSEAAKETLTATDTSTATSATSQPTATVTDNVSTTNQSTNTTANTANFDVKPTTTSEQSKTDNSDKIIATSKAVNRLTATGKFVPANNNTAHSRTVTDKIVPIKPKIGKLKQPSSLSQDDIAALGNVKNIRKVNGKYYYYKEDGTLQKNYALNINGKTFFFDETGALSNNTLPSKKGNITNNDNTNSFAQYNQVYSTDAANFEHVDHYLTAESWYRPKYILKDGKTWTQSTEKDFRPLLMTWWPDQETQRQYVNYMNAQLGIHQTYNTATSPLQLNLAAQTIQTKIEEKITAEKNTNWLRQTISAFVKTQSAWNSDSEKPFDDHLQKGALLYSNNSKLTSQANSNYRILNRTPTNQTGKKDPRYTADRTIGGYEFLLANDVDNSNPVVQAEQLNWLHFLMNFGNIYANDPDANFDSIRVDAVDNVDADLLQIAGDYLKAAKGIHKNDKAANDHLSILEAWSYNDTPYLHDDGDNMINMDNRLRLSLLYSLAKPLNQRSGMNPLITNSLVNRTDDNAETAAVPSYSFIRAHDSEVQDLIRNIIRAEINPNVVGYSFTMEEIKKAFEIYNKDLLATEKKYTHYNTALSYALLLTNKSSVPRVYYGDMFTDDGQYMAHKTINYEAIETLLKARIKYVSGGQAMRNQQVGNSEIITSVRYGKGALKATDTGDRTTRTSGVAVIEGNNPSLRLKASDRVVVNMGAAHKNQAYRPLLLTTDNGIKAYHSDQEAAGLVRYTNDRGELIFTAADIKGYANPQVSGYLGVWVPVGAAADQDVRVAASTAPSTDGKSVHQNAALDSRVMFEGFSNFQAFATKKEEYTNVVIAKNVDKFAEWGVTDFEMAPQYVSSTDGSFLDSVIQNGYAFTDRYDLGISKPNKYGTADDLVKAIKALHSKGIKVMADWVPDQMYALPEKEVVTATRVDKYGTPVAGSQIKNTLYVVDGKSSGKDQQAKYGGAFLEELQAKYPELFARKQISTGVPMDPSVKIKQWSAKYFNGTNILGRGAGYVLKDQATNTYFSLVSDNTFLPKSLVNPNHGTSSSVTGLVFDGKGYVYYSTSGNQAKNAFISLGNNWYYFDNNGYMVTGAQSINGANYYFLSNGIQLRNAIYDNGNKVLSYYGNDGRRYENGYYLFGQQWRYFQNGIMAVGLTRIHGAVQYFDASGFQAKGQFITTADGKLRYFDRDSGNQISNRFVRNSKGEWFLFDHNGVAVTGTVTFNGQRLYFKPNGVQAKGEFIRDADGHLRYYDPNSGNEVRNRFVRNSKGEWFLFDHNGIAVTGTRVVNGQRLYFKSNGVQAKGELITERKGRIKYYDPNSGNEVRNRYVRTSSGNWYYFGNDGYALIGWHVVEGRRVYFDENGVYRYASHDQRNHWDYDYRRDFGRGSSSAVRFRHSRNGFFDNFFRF

| Compound | inhibition [1] | inhibition [2] |
| --- | --- | --- |
| O=C(/C=C/c1ccc(O)cc1O)c1cccc(O)c1 (stereo in doubt; 9a) | Active | Active |
| O=C(/C=C\c1ccc(O)cc1O)c1ccc(O)cc1 | Active | Active |

Now from value to compound:

| inhibition [1] | inhibition [2] | Compound |
| --- | --- | --- |
| Active | Active | O=C(/C=C/c1cc(O)c(O)cc1O)c1ccccc1O (stereo in doubt; 18c) |
| Active | Active | O=C(/C=C/c1ccc(O)cc1O)c1ccc(O)cc1 |
| Active | Active | O=C(/C=C\c1ccc(O)cc1O)c1cccc(O)c1 |
